Laboratory results: PubChem BioAssay AID623982 (Broad Institute, 2012)
Several values for one entry are separate records, joined by “and”; a condition that tells them apart may be missing. Equal values may be shown once. Activity calls are given as the source filed them.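 Rule for the calls: active = compounds cutting fungal growth signal with fitted half-effect dose at most twice the top valid dose; inconclusive = flat curve at 30 to 70% inhibition, or poor fit; inactive = the rest.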

Columns and labels:
[1] = C. albicans CaCi-17 antifungal growth inhibitors – CaCi-17 strain, retest, dry powder, set 3, dose response (AID 623982); settings: C. albicans CaCi-17 growth, Alamar Blue fluorescence, 48 h; at 3 µM (top of the series)
In short: (§1)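 control set = amphotericin B at 10 µM as positive control | medium = buffered RPMI | technique = fluorescence from Alamar Blue conversion, read 2 h after dye addition | timing = 48 h exposure, 37 °C, humidified, static | read-out basis = growth inhibition as signal decrease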

[2] = test system: C. albicans CaCi-17 growth, Alamar Blue fluorescence, 48 h; assay: as above
In short: as §1

SMILES | activity change, negative = inhibition [1] | AC50 [2] [nM]
CCOC(=O)N1C(=O)C2(CCCCC2)N(c2ccc(C)cc2)C1=S | 100% (inactive) and 85.9% (inactive) | –
CCOC(=O)N1C(=O)C2(CCCCC2)N(c2ccc(F)cc2)C1=S | – | 783
C/C=C/[C@@H]1[C@H]2C[C@@H](C)CC[C@@H]2C(C)=C[C@H]1C(=O)c1c(O)c(-c2ccc(O)cc2)c[nH]c1=O | 54.1% (inactive) | –
CC1/C=C/C=C\C=C\C=C\C=C\C=C\C=C\C(O[C@H]2OC(C)C(O)C(N)C2O)CC2OC(O)(CC(O)CC(O)C(O)CCC(O)CC(O)CC(=O)OC(C)C(C)C1O)CC(O)C2C(=O)O (stereo partly specified) | – | 83.8
CCOC(=O)N1C(=O)C2(CCCCC2)N(c2ccccc2)C1=S | 104% (inactive) | –
CCOC(=O)N1C(=O)C2(CCCCC2)N(c2cccc(C)c2)C1=S | 70.9% (inactive) | –
